This is an account of results in ChEMBL document CHEMBL1123362, “Resolution, absolute configuration, and cholinergic enantioselectivity of (+)- and (-)-cis-2-methyl-5-[(dimethylamino)methyl]-1,3-oxathiolane methiodide” (1986).

Values joined by “and” are separate entries in the source; they are usually repeats but may differ in a detail not shown here. Identical values can stand only once. A value given as a limit tells only on which side of the number the result lay.

One assay is filed under the species Cavia porcellus. Nature of the assay: Potency was evaluated on guinea pig ileum. The class given is functional. The method in brief:
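Isolated ileum strip in aerated (O₂ with 5% CO₂) Tyrode-type salt solution (glucose 5 mM) at 37 °C. Isotonic contractions recorded at 1 g loading tension. After 30 min equilibration, cumulative concentration-response curves were run without reaching supramaximal concentrations. Potency expressed as equipotent molar ratio versus carbachol. EPMR averages compared by t-test (p < 0.05).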

Assay [1] in a line: Potency was evaluated on frog rectus abdominis. The format is functional, Rectus abdominis muscle.
Assay [2] can be described thus: Compound was evaluated for the ratio of ED50 of nicotinic agonist (N) and ED50 of muscarinic agonist (M). The format is functional.
The nature of assay [3]: Equipotent molar ratio (EPMR) between ED50 and ED50 of carbachol calculated through the regression of the angular transformant of the fractional log concentration of agonist. The format is functional.

As to `C[C@H]1O[C@H](CN(C)C)CS1` (racemic) [listing 1 of 2 here], the figures for the ED50 (in the assay filed under Cavia porcellus; in assay [1]) were 2.76e-07 and 1.7e-05, respectively. Turning to `C[C@@H]1O[C@H](C[N+](C)(C)C)CS1` (racemic), the Ratio in assay [2] amounted to 642. `C[C@H]1O[C@H](CN(C)C)CS1` (racemic) [listing 2 of 2 here]: the Ratio in assay [2] was 61.6. `C[C@@H]1O[C@H](C[N+](C)(C)C)CS1` (stereo in doubt; (+)-1): the Ratio in assay [2] amounted to 537. Take `C[C@H]1O[C@H](CN(C)C)CS1` (stereo in doubt; (+)-10) [listing 1 of 2 here]: the ED50 was 6.13e-07 in the assay listed under Cavia porcellus and 1.84e-05 in assay [1]. For the compound `C[C@H]1O[C@H](CN(C)C)CS1` (stereo in doubt; (+)-10) [listing 2 of 2 here], the Ratio in assay [3] was 3 and 4.5; in assay [2], 30. Take `C[C@@H]1O[C@H](C[N+](C)(C)C)CS1` (stereo in doubt; (-)-1): in assay [2], the Ratio is 64. On to `C[C@H]1O[C@H](CN(C)C)CS1` (stereo in doubt; (-)-10) [listing 1 of 2 here], for which the figures for the ED50 (in the assay filed under Cavia porcellus; in assay [1]) were 4.2e-07 and 1.12e-05, respectively.

Turning to `C[C@H]1O[C@H](CN(C)C)CS1` (stereo in doubt; (-)-10) [listing 2 of 2 here], the Ratio is 2 and 2.8 in assay [3]; 26.6 in assay [2]. Regarding `C[N+](C)(C)CCOC(N)=O.[Cl-]` [CARBACHOL], the results for the ED50 (in the assay listed under Cavia porcellus; in assay [1]) were 2.11e-07 and 4.04e-06, respectively. Also, the Ratio in assay [3] was 1; in assay [2], 19.2.

As for `C[C@@H]1O[C@H](C[N+](C)(C)C)C[C@H]1O` [MUSCARINE], the values for the ED50 (in the assay listed under Cavia porcellus; in assay [1]) were 7.94e-08 and over 0.0005, respectively. The Ratio in assay [2] was over 6300.
